hIAP inh: blocks human intestinal alkaline phosphatase; inhibition, % at 10 µM; hit rate 0.12% among 330,000; P09923; AID 2544; purified IAP, CDP-Star luminescence, 30 min;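 active = inhibition reaching a set limit with compound at 10 µM in the primary screen, cut at about 35% in these data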
Target sequence (P09923 whole entry, looked up): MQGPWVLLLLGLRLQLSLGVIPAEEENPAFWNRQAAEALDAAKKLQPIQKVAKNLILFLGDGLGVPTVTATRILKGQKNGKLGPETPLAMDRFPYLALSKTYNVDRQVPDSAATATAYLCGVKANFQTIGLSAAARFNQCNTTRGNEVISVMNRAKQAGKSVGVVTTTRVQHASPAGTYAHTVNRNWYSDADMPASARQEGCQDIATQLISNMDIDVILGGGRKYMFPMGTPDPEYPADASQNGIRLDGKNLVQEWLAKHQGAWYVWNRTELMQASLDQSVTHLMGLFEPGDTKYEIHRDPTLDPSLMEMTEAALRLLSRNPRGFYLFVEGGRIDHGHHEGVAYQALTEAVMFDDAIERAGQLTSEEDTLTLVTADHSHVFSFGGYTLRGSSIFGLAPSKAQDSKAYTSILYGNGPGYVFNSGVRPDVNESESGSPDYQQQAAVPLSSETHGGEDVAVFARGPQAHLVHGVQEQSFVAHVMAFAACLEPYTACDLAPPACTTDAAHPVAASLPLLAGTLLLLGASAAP
mIAP act: mouse IAP activation; muIAP, CDP-Star luminescence, 30 min; stronger effect = higher value; 1 = vehicle-only enzyme signal, 0 = enzyme-free wells; AID 2805; activation factor at 10 µM; hit rate 0.24% among 330,000;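 active = activation factor of at least 2 at 20 µM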
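also added = chemiluminescent substrate CDP-Star | test system = mouse IAP enzyme | signal = chemiluminescence readout | compound = DMSO-dissolved test compounds | incubation = 30 min at room temperature | benchmarks = DMSO wells, no-enzyme wells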
hIAP activ: human IAP activation; activation factor at 10 µM; hit rate 0.16% among 330,000; AID 2524; purified human IAP, CDP-Star luminescence, 30 min; stronger effect = higher value; 1 = vehicle-only enzyme, 0 = enzyme-free background;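 active = activation factor of the enzyme at least 2-fold when tested at 20 µM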
mIAP block: mouse IAP inhibition; purified mouse IAP, CDP-Star luminescence, 30 min; inhibition, % at 10 µM; hit rate 0.2% among 330,000;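 active = inhibition of at least 40% at 10 µM in the primary screen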
bIAP inh: intestinal alkaline phosphatase (bovine) inhibition | inhibition, % at 20 µM | 190,000 tested, under 10 active | purified bovine IAP, CDP-star luminescence, 30 min;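 active = over 50% inhibition of intestinal alkaline phosphatase at 20 µM in the single-dose screen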
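test system = bovine IAP enzyme | medium = DEA buffer 100 mM, pH 9.8, with MgCl2 1.0 mM, ZnCl2 0.02 mM | detection = luminescence | dosing = single compound dose of 20 µM, 2% DMSO final | incubation = 30 min reaction at room temperature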
bIAP act: intestinal alkaline phosphatase (bovine) activation. hit rate 0.17% among 200,000. purified bovine IAP, CDP-star luminescence, 30 min; stronger effect = higher value; fold of DMSO-control signal, blank-subtracted. AID 1016. activation factor at 20 µM;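 active = activation factor of 2 or more at 20 µM, a signal rise over negative controls twice the positive control's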
Numbers stand for hits; i = inactive; nt = no result given. Only some compounds are listed: those with a hit (about 0.79% of all), similar ones and a draw of the others.

SMILES	hIAP inh	mIAP act	hIAP activ	mIAP block	bIAP inh	bIAP act
CCOC(=O)c1cc(-c2ccccc2)n(CC(=O)Nc2cc(OC)cc(OC)c2)c1C	i	2.2	i	i	nt	i
COc1ccccc1NC(=S)NCCSc1ccc(C)cc1	i	i	i	i	i	i
CC12CCC(=O)N1C(C(=O)NNC(=O)c1ccc(Br)cc1)CS2 (stereo unspecified)	i	i	i	i	nt	nt
C=C(C)c1cccc(C(C)(C)NC(=O)NCCCn2ccnc2)c1	i	i	i	i	i	2.3
Fc1ccc(NC(=S)NC2CC3CCCC(C2)N3Cc2cccs2)cc1 (stereo unspecified)	i	2.81	i	i	i	i
CC(=O)N1CCN(C(=O)c2ccc(C(=O)c3ccccc3)cc2)CC1	i	i	i	i	nt	nt
COc1ccc(NC(=O)CN(c2cc(C)cc(C)c2)S(=O)(=O)c2c(C)noc2C)cc1	i	i	i	i	i	i
COc1cc(/C=C2\CC/C(=C\c3cc(OC)c(O)c(OC)c3)C2=O)cc(OC)c1O	i	i	i	55.6	nt	i
Cc1cccc(OCC(=O)NCC(C)(C)N2CCOCC2)c1	i	i	i	i	nt	nt
C=CCc1c(NCCO)nc(C)[nH]c1=O	i	i	i	i	i	i
Cc1ccc2nc(C3CCN(CC(=O)Nc4ccc5c(c4)OCCO5)CC3)[nH]c2c1	i	i	i	i	i	2.1
COc1ccc(S(=O)(=O)N2CCc3cc4c(cc3C2C)OCCCO4)cc1 (stereo unspecified)	i	i	i	i	nt	nt
CCc1ccc(N=Nc2ccc(O)c3[nH]cnc23)cc1	i	i	i	40.1	nt	nt
O=C(NCCc1cccc(Cl)c1)c1cc2ccccc2oc1=O	i	i	i	40.9	nt	nt
N#CCSc1ccccc1NC(=O)COC(=O)CCN1C(=O)C2CC=CCC2C1=O (stereo unspecified)	i	i	i	i	nt	nt
O=C(Nc1cccc(Cl)c1)NC1(C(=O)NCc2cccs2)CCCCC1	i	2.21	i	i	i	i
Cc1ccccc1-n1nc2c(c1NC(=O)c1ccc(S(=O)(=O)N(C)C)cc1)CSC2	i	i	i	46	i	i
CNS(=O)(=O)c1cn(CC(=O)NCc2ccc(F)cc2)cc1S(=O)(=O)NC	i	i	i	i	nt	nt
Cc1cc(C)n(-c2nc(NCCC(C)C)c3c4c(sc3n2)COC(C)(C)C4)n1	nt	nt	nt	nt	i	2.4
Fc1c(F)c(F)c(N/N=C/c2c[nH]c3ccccc23)c(F)c1F	i	i	i	i	i	2.7
CC(=O)Nc1ccc(S(=O)(=O)NCC(=O)NNC(=O)COc2c(C)cccc2C)cc1	i	i	i	41	nt	nt
OCCN1CCN(CC(O)COc2ccc3ccccc3c2)CC1 (stereo unspecified)	i	i	i	i	i	2.9
COc1cc(CNCCN2CCOCC2)ccc1OCc1ccc(Cl)cc1Cl	i	i	i	i	i	i
Cc1ccccc1NC(=O)CN1CCC(NC(=O)Nc2ccccc2)CC1	i	i	i	i	i	2.3
O=C(COC(=O)c1cn(-c2ccccc2)nc1-c1ccccc1)Nc1ncc(Cl)cc1Cl	i	i	i	i	nt	nt
SMILES	hIAP inh	mIAP act	hIAP activ	mIAP block	bIAP inh	bIAP act
CSc1nsc(SC)c1NC(=O)OCCc1ccccn1	i	i	i	41.2	i	i
O=C(NN1CCOCC1)c1cccc(Cl)c1	i	i	i	i	nt	nt
CCCc1ccc(C(C)NC(=S)NCc2ccc(F)cc2)cc1 (stereo unspecified)	i	2.96	i	i	nt	nt
Cc1ccc(SCCNC(=S)Nc2cc(C)ccc2C)cc1	i	i	i	i	nt	i
COc1cccc(NC2=NC3(CCCCC3)N=C(N)N2)c1	i	i	i	i	i	4.3
COc1cc(CNCc2ccccn2)ccc1OCC(N)=O	i	i	i	i	i	i
CCc1cccc(NC(=O)C2CCN(S(=O)(=O)c3ccc4c(c3)CC(C)N4C(C)=O)CC2)c1 (stereo unspecified)	i	2.15	i	i	nt	nt
O=C(CCN=C1NS(=O)(=O)c2ccccc21)Nc1ccc(F)cc1Cl	i	i	i	i	nt	nt
Cc1ccc(C)c(OCCC(=O)Nc2cccc(S(=O)(=O)N3CCCCC3)c2)c1	i	2	i	i	nt	nt
CSc1ccc(S(=O)(=O)Nc2ccc(S(=O)(=O)Nc3ccc(C)cc3)cc2)cc1	i	i	i	i	i	i
COc1ccc(Br)cc1/C=N/N1C(=O)CSC1=S	i	i	i	i	nt	nt
CC(C)N1CCN(Cc2cn[nH]c2C2CCCCC2)CC1CCO (stereo unspecified)	i	i	i	i	i	i
O=C(NC(=S)NC(CO)c1ccccc1)c1ccc(F)cc1 (stereo unspecified)	i	i	i	i	nt	nt
CCNC(=O)CCSc1nnc(-c2ccco2)o1	i	i	i	i	i	i
O=[N+]([O-])c1cc(-c2ncccn2)cs1	i	i	i	i	i	2.5
CCOc1ccc(N(CC(=O)N/N=C(\C)c2cccc(NC(C)=O)c2)S(=O)(=O)c2ccccc2)cc1	i	i	i	i	nt	nt
O=C(COc1coc(CN2CCN(Cc3ccccc3)CC2)cc1=O)Nc1ccccc1	i	i	i	i	nt	nt
O=C(Nc1ccccc1)Nc1nc(-c2ccc(F)cc2)cs1	i	2.5	i	i	i	i
S=C(Nc1ccc(Cl)cc1)NC1CC2CCC(C1)N2Cc1ccccc1 (stereo unspecified)	i	2.3	i	i	i	i
Cn1cc(S(=O)(=O)Nc2cccc(F)c2)c(=O)n(C)c1=O	i	i	i	i	i	i
O=C(CCNS(=O)(=O)c1ccc(Br)cc1)Nc1cccc(F)c1	i	i	i	i	nt	nt
CC(=O)Nc1cccc(-c2csc(N)n2)c1	i	i	i	i	i	i
CCCCCCC1CCC(C(=O)N2CCOCC2)CC1 (stereo unspecified)	i	i	i	i	i	i
CCN1C(=O)/C(=C2\C=Cc3ccccc3N2CC)SC1=S	i	i	i	41.2	i	i
Cc1cccc(S(=O)Cc2ccc(C(=O)N3CCOCC3)o2)c1 (stereo unspecified)	i	i	i	i	nt	nt
SMILES	hIAP inh	mIAP act	hIAP activ	mIAP block	bIAP inh	bIAP act
O=C(NC(=S)NNC(=O)c1ccccc1O)c1ccco1	nt	nt	nt	nt	i	i
CCOc1ccc(NS(=O)(=O)c2cc(C(=O)NCCN3CCOCC3)ccc2C)cc1	i	i	i	i	nt	nt
N#CCc1ccc(NC(=O)Nc2cccc(Cl)c2)cc1	i	2.8	i	i	i	i
COc1cc2c(cc1OC)CN(C(=O)C1CCCN1S(=O)(=O)c1ccc(F)cc1)CC2 (stereo unspecified)	i	i	i	i	nt	nt
Cc1cc(/C=C2\NC(=S)NC2=O)c(C)n1-c1cccnc1	i	i	i	i	nt	nt
CCN(CC)c1ccc(S(=O)(=O)N2CCOCC2)cc1NC(=O)CNCc1ccccc1	i	i	i	i	nt	nt

Assay outcomes (PubChem)
